Values joined by “and” are separate entries in the source; they are usually repeats but may differ in a detail not shown here. Identical values can stand only once.
System: U2OS
Assay: Multiplex assay against U2OS
Format: toxicity, cell-based
Conditions: human
Procedure, shortened: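 Compound was added to live cells that had been stained at seeding with Hoechst33342, BioTracker Green Microtubule Cytoskeleton Dye, MitoTracker Red and Annexin V Alexa Fluor 680, and imaging followed on a CQ1 microscope at 37°C and 5% CO2. CellPathfinder machine-learning gating divided cells into Hoechst high-intensity objects or normal cells, normal cells into healthy, pyknosed or fragmented nuclei, and pyknosed cells into mitotic or apoptotic. Tubulin, mitochondrial-mass and membrane-permeability phenotypes are per cents of healthy-nucleus cells.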

[1] = 12 h, 1 µM, compound concentration 1 uM
[2] = 12 h, 10 µM, compound concentration 10 uM
[3] = 24 h, 1 µM, compound concentration 1 uM
[4] = 24 h, 10 µM, compound concentration 10 uM
[5] = 48 h, 1 µM, compound concentration 1 uM
[6] = 48 h, 10 µM, compound concentration 10 uM

## COc1cc(OC2CCN(C(C)=O)CC2)ccc1C(=O)N1CCC(N2C(=O)OCc3ccccc32)CC1
[1]
  Population Apoptotic (%): 50% and 66%
  Population Fragmented Nuclei (%): 22% and 20%
  Population Healthy Nuclei (%): 67% and 69%
  Population Hoechst High Intensity Objects (%): 0%
  Population Membrane Permeable-Phenotype (%): 5% and 11%
  Population Mitochondria Different-Phenotype (%): 3% and 7%
  Population Mitotic Cells (%): 50% and 33%
  Population Normal (%): 99%
  Population Pyknosed Nuclei (%): 9%
  Population Tubulin-Different-Phenotype (%): 3% and 8%
  Total Cell Count: 233 and 130
[2]
  Population Apoptotic (%): 72% and 87%
  Population Fragmented Nuclei (%): 23% and 13%
  Population Healthy Nuclei (%): 62% and 77%
  Population Hoechst High Intensity Objects (%): 6% and 1%
  Population Membrane Permeable-Phenotype (%): 18% and 21%
  Population Mitochondria Different-Phenotype (%): 6% and 10%
  Population Mitotic Cells (%): 27% and 12%
  Population Normal (%): 93% and 98%
  Population Pyknosed Nuclei (%): 13% and 9%
  Population Tubulin-Different-Phenotype (%): 12% and 13%
  Total Cell Count: 228 and 85
[3]
  Population Apoptotic (%): 82% and 76%
  Population Fragmented Nuclei (%): 20% and 22%
  Population Healthy Nuclei (%): 71% and 68%
  Population Hoechst High Intensity Objects (%): 1%
  Population Membrane Permeable-Phenotype (%): 3% and 7%
  Population Mitochondria Different-Phenotype (%): 2% and 5%
  Population Mitotic Cells (%): 17% and 23%
  Population Normal (%): 98%
  Population Pyknosed Nuclei (%): 8%
  Population Tubulin-Different-Phenotype (%): 2% and 3%
  Total Cell Count: 288 and 163
[4]
  Population Apoptotic (%): 81% and 71%
  Population Fragmented Nuclei (%): 21% and 12%
  Population Healthy Nuclei (%): 60% and 80%
  Population Hoechst High Intensity Objects (%): 5% and 2%
  Population Membrane Permeable-Phenotype (%): 9% and 10%
  Population Mitochondria Different-Phenotype (%): 9% and 3%
  Population Mitotic Cells (%): 18% and 28%
  Population Normal (%): 94% and 97%
  Population Pyknosed Nuclei (%): 18% and 7%
  Population Tubulin-Different-Phenotype (%): 4% and 6%
  Total Cell Count: 250 and 99
[5]
  Population Apoptotic (%): 80% and 65%
  Population Fragmented Nuclei (%): 17% and 23%
  Population Healthy Nuclei (%): 77% and 66%
  Population Hoechst High Intensity Objects (%): 3%
  Population Membrane Permeable-Phenotype (%): 3% and 10%
  Population Mitochondria Different-Phenotype (%): 1% and 5%
  Population Mitotic Cells (%): 19% and 35%
  Population Normal (%): 96%
  Population Pyknosed Nuclei (%): 5% and 9%
  Population Tubulin-Different-Phenotype (%): 2% and 4%
  Total Cell Count: 388 and 213
[6]
  Population Apoptotic (%): 81% and 100%
  Population Fragmented Nuclei (%): 19% and 17%
  Population Healthy Nuclei (%): 66% and 78%
  Population Hoechst High Intensity Objects (%): 5% and 1%
  Population Membrane Permeable-Phenotype (%): 5% and 14%
  Population Mitochondria Different-Phenotype (%): 4% and 6%
  Population Mitotic Cells (%): 18% and 0%
  Population Normal (%): 95% and 98%
  Population Tubulin-Different-Phenotype (%): 3% and 8%
  Total Cell Count: 320 and 130
